Data from ChEMBL document CHEMBL1151723, “Antiplasmodial alkaloids from Desmos rostrata” (J Nat Prod, 2008).

Legend:
KB = experiment: Cytotoxicity against human KB cells after 72 hrs by neutral red staining; assay type: functional, cell-based
Summary of the method: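 Human nasopharynx carcinoma KB cells (3 × 10^3 cells/mL) in D-MEM with 10% FCS, 2 mM L-glutamine, penicillin G, streptomycin, gentamicin. Compound stocks in DMSO/H2O (1:9). Exposure 72 h at 37 °C, air/CO2 95:5; growth read colorimetrically by neutral red uptake of living cells, relative to untreated cells.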

Plasmodium falciparum = experiment: Antiplasmodial activity against Plasmodium falciparum FcB1 as [3H]hypoxanthine uptake after 24 hrs; assay type: functional, organism-based
Summary of the method: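 Chloroquine-resistant FcB1/Colombia P. falciparum, asynchronous cultures at 1% parasitemia, 1.5% final hematocrit. Compounds taken from 10 µg/mL DMSO solution, diluted in culture medium; 24 h at 37 °C in candle jar, then 0.5 µCi [3H]hypoxanthine per well, further 24 h. Freeze-thaw, harvest onto glass fibre filters, scintillation count; inhibition vs same-plate untreated control; IC50 by Desjardins method.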

| SMILES | IC50 (KB) [µM] | IC50 (Plasmodium falciparum) [µM] |
| --- | --- | --- |
| COc1cc2c(cc1OC)-c1c(OC)c(O)cc3c1[C@H](C2)N(C)CC3 [PREDICENTRINE] | > 29 | 27.8 |
| COc1cc2c(cc1O)CC[n+]1cc3cc(OC)c(OC)cc3cc1-2 [DEHYDRODISCRETINE] | > 29 | 0.9 |
| CC(=O)O[C@@]12CO[C@@H]1C[C@H](O)[C@@]1(C)C(=O)[C@H](O)C3=C(C)[C@@H](OC(=O)[C@H](O)[C@@H](NC(=O)OC(C)(C)C)c4ccccc4)C[C@@](O)([C@@H](OC(=O)c4ccccc4)[C@H]21)C3(C)C [DOCETAXEL] | 0.0002 | – |
| COc1cc2c(cc1O)CC[N+]1([O-])Cc3cc(OC)c(OC)cc3C[C@@H]21 (stereo partly drawn) | > 28 | 4.2 |
| COc1cc2c(cc1O)CCN1Cc3cc(OC)c(OC)cc3C[C@@H]21 [DISCRETINE] | > 29 | 1.6 |
| COc1ccc2c(c1OC)C[C@H]1NCCc3c(OC)c4c(c-2c31)OCO4 [DESMOROSTRATINE] | 2.4 | 3.6 |
| COc1c(O)cc2c3c(cc4ccccc4c13)NC2=O [ARISTOLACTAM AII] | > 37 | > 37 |
